Assays:
Type in all cases: functional
[1] = system: Coptotermes formosanus; assay: Termiticidal activity against Coptotermes formosanus placed on 0.001 % wt/wt compound treated filter paper assessed as termite mortality measured 17 days post compound exposure
Summary of the method: (§1)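 Treated filter paper disks moistened with 100 µL water; 20 C. formosanus workers (third instar or greater) plus 1 soldier per dish from field colonies kept on spruce, ca. 100% RH, 26.6 °C. Daily mortality scored for 3 weeks; cumulative percent mortality from four replicates, each a different colony; water-only controls; ANOVA, protected Fisher LSD (P < 0.05) after arcsine square-root transform.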

[2] = system: Coptotermes formosanus; assay: Termiticidal activity against Coptotermes formosanus placed on 0.01 % wt/wt compound treated filter paper assessed as termite mortality measured 17 days post compound exposure; summary of the method: as §1
[3] = system: Coptotermes formosanus; assay: Termiticidal activity against Coptotermes formosanus placed on 0.05 % wt/wt compound treated filter paper assessed as termite mortality measured 17 days post compound exposure; summary of the method: as §1
[4] = system: Coptotermes formosanus; assay: Termiticidal activity against Coptotermes formosanus placed on 0.1 % wt/wt compound treated filter paper assessed as termite mortality measured 17 days post compound exposure; summary of the method: as §1
[5] = system: Coptotermes formosanus; assay: Termiticidal activity against Coptotermes formosanus placed on 0.5 % wt/wt compound treated filter paper assessed as termite mortality measured 17 days post compound exposure; summary of the method: as §1
[6] = system: Coptotermes formosanus; assay: Termiticidal activity against Coptotermes formosanus placed on 0.001 % wt/wt compound treated filter paper assessed as termite mortality measured 13 days post compound exposure; summary of the method: as §1
[7] = system: Coptotermes formosanus; assay: Termiticidal activity against Coptotermes formosanus placed on 0.01 % wt/wt compound treated filter paper assessed as termite mortality measured 13 days post compound exposure; summary of the method: as §1
[8] = system: Coptotermes formosanus; assay: Termiticidal activity against Coptotermes formosanus placed on 0.05 % wt/wt compound treated filter paper assessed as termite mortality measured 13 days post compound exposure; summary of the method: as §1
[9] = system: Coptotermes formosanus; assay: Termiticidal activity against Coptotermes formosanus placed on 0.1 % wt/wt compound treated filter paper assessed as termite mortality measured 13 days post compound exposure; summary of the method: as §1
[10] = system: Coptotermes formosanus; assay: Termiticidal activity against Coptotermes formosanus placed on 0.5 % wt/wt compound treated filter paper assessed as termite mortality measured 13 days post compound exposure; summary of the method: as §1
[11] = system: Coptotermes formosanus; assay: Termiticidal activity against Coptotermes formosanus placed on 0.001 % wt/wt compound treated filter paper assessed as termite mortality measured 11 days post compound exposure; summary of the method: as §1
[12] = system: Coptotermes formosanus; assay: Termiticidal activity against Coptotermes formosanus placed on 0.01 % wt/wt compound treated filter paper assessed as termite mortality measured 11 days post compound exposure; summary of the method: as §1
[13] = system: Coptotermes formosanus; assay: Termiticidal activity against Coptotermes formosanus placed on 0.05 % wt/wt compound treated filter paper assessed as termite mortality measured 11 days post compound exposure; summary of the method: as §1
[14] = system: Coptotermes formosanus; assay: Termiticidal activity against Coptotermes formosanus placed on 0.1 % wt/wt compound treated filter paper assessed as termite mortality measured 11 days post compound exposure; summary of the method: as §1
[15] = system: Coptotermes formosanus; assay: Termiticidal activity against Coptotermes formosanus placed on 0.001 % wt/wt compound treated filter paper assessed as termite mortality measured 9 days post compound exposure; summary of the method: as §1
[16] = system: Coptotermes formosanus; assay: Termiticidal activity against Coptotermes formosanus placed on 0.01 % wt/wt compound treated filter paper assessed as termite mortality measured 9 days post compound exposure; summary of the method: as §1
[17] = system: Coptotermes formosanus; assay: Termiticidal activity against Coptotermes formosanus placed on 0.05 % wt/wt compound treated filter paper assessed as termite mortality measured 9 days post compound exposure; summary of the method: as §1
[18] = system: Coptotermes formosanus; assay: Termiticidal activity against Coptotermes formosanus placed on 0.1 % wt/wt compound treated filter paper assessed as termite mortality measured 9 days post compound exposure; summary of the method: as §1
[19] = system: Coptotermes formosanus; assay: Termiticidal activity against Coptotermes formosanus placed on 0.5 % wt/wt compound treated filter paper assessed as termite mortality measured 9 days post compound exposure; summary of the method: as §1
[20] = system: Coptotermes formosanus; assay: Termiticidal activity against Coptotermes formosanus placed on 0.001 % wt/wt compound treated filter paper assessed as termite mortality measured 6 days post compound exposure; summary of the method: as §1
[21] = system: Coptotermes formosanus; assay: Termiticidal activity against Coptotermes formosanus placed on 0.01 % wt/wt compound treated filter paper assessed as termite mortality measured 6 days post compound exposure; summary of the method: as §1
[22] = system: Coptotermes formosanus; assay: Termiticidal activity against Coptotermes formosanus placed on 0.05 % wt/wt compound treated filter paper assessed as termite mortality measured 6 days post compound exposure; summary of the method: as §1
[23] = system: Coptotermes formosanus; assay: Termiticidal activity against Coptotermes formosanus placed on 0.1 % wt/wt compound treated filter paper assessed as termite mortality measured 6 days post compound exposure; summary of the method: as §1
[24] = system: Coptotermes formosanus; assay: Termiticidal activity against Coptotermes formosanus placed on 0.5 % wt/wt compound treated filter paper assessed as termite mortality measured 6 days post compound exposure; summary of the method: as §1
[25] = system: Coptotermes formosanus; assay: Termiticidal activity against Coptotermes formosanus placed on 1 % wt/wt compound treated filter paper assessed as termite mortality measured 21 days post compound exposure
[26] = system: Coptotermes formosanus; assay: Termiticidal activity against Coptotermes formosanus placed on 1 % wt/wt compound treated filter paper assessed as termite mortality measured 11 days post compound exposure
[27] = system: Coptotermes formosanus; assay: Termiticidal activity against Coptotermes formosanus placed on 1 % wt/wt compound treated filter paper assessed as termite mortality measured 3 days post compound exposure
[28] = system: Coptotermes formosanus; assay: Termiticidal activity against Coptotermes formosanus placed on 0.5 % wt/wt compound treated filter paper assessed as termite mortality measured 21 days post compound exposure; summary of the method: as §1
[29] = system: Coptotermes formosanus; assay: Termiticidal activity against Coptotermes formosanus placed on 0.5 % wt/wt compound treated filter paper assessed as termite mortality measured 11 days post compound exposure; summary of the method: as §1
[30] = system: Coptotermes formosanus; assay: Antifeedant activity against Coptotermes formosanus placed on 1 % wt/wt compound treated filter paper assessed as filter paper consumption measured 21 days post compound exposure (reference value: 15.9 +/- 10.4 mg)
[31] = system: Coptotermes formosanus; assay: Termiticidal activity against Coptotermes formosanus placed on 0.001 % wt/wt compound treated filter paper assessed as termite mortality measured 21 days post compound exposure; summary of the method: as §1
[32] = system: Coptotermes formosanus; assay: Termiticidal activity against Coptotermes formosanus placed on 0.01 % wt/wt compound treated filter paper assessed as termite mortality measured 21 days post compound exposure; summary of the method: as §1
[33] = system: Coptotermes formosanus; assay: Termiticidal activity against Coptotermes formosanus placed on 0.05 % wt/wt compound treated filter paper assessed as termite mortality measured 21 days post compound exposure; summary of the method: as §1
[34] = system: Coptotermes formosanus; assay: Termiticidal activity against Coptotermes formosanus placed on 0.1 % wt/wt compound treated filter paper assessed as termite mortality measured 21 days post compound exposure; summary of the method: as §1
[35] = system: Coptotermes formosanus; assay: Antifeedant activity against Coptotermes formosanus placed on 0.001 % wt/wt compound treated filter paper assessed as filter paper consumption measured 21 days post compound exposure (reference value: 113.2 +/- 11.9 mg)
[36] = system: Coptotermes formosanus; assay: Antifeedant activity against Coptotermes formosanus placed on 0.01 % wt/wt compound treated filter paper assessed as filter paper consumption measured 21 days post compound exposure (reference value: 113.2 +/- 11.9 mg)
[37] = system: Coptotermes formosanus; assay: Antifeedant activity against Coptotermes formosanus placed on 0.05 % wt/wt compound treated filter paper assessed as filter paper consumption measured 21 days post compound exposure (reference value: 113.2 +/- 11.9 mg)
[38] = system: Coptotermes formosanus; assay: Antifeedant activity against Coptotermes formosanus placed on 0.1 % wt/wt compound treated filter paper assessed as filter paper consumption measured 21 days post compound exposure (reference value: 113.2 +/- 11.9 mg)
[39] = system: Coptotermes formosanus; assay: Antifeedant activity against Coptotermes formosanus placed on 0.5 % wt/wt compound treated filter paper assessed as filter paper consumption measured 21 days post compound exposure (reference value: 113.2 +/- 11.9 mg)
[40] = system: Coptotermes formosanus; assay: Antifeedant activity against Coptotermes formosanus placed on 0.5 % wt/wt compound treated filter paper assessed as filter paper consumption measured 21 days post compound exposure (reference value: 78.2 +/- 26.7 mg)
[41] = system: Coptotermes formosanus; assay: Antifeedant activity against Coptotermes formosanus placed on 1 % wt/wt compound treated filter paper assessed as filter paper consumption measured 21 days post compound exposure (reference value: 85 +/- 15.1 mg)
[42] = system: Coptotermes formosanus; assay: Antifeedant activity against Coptotermes formosanus placed on 0.001 % wt/wt compound treated filter paper assessed as filter paper consumption measured 21 days post compound exposure (reference value: 78.2 +/- 26.7 mg)
[43] = system: Coptotermes formosanus; assay: Antifeedant activity against Coptotermes formosanus placed on 0.01 % wt/wt compound treated filter paper assessed as filter paper consumption measured 21 days post compound exposure (reference value: 78.2 +/- 26.7 mg)
[44] = system: Coptotermes formosanus; assay: Antifeedant activity against Coptotermes formosanus placed on 0.05 % wt/wt compound treated filter paper assessed as filter paper consumption measured 21 days post compound exposure (reference value: 78.2 +/- 26.7 mg)
[45] = system: Coptotermes formosanus; assay: Antifeedant activity against Coptotermes formosanus placed on 0.1 % wt/wt compound treated filter paper assessed as filter paper consumption measured 21 days post compound exposure (reference value: 78.2 +/- 26.7 mg)

Row | SMILES | mortality [1] | mortality [2] | mortality [3] | mortality [4] | mortality [5] | mortality [6] | mortality [7] | mortality [8] | mortality [9] | mortality [10] | mortality [11] | mortality [12] | mortality [13] | mortality [14] | mortality [15] | mortality [16] | mortality [17] | mortality [18] | mortality [19] | mortality [20] | further results
1 | COC1=C(OC)C(=O)C(C)=C(C)C1=O [Aurantiogliocladin] | 0% | 0% | 0% | 0% | 0% | 0% | 0% | 0% | 0% | 0% | 0% | 0% | 0% | 0% | 0% | 0% | 0% | 0% | 0% | 0% | mortality [21]: 0%; mortality [22]: 0%; mortality [23]: 0%; mortality [24]: 0%; mortality [25]: 100%; mortality [26]: 100%; mortality [27]: 100%; mortality [28]: 0%; mortality [29]: 0%; Activity [30]: 0.1 mg; mortality [31]: 0%; mortality [32]: 1.7%; mortality [33]: 5%; mortality [34]: 0%; Activity [35]: 136.2 mg; Activity [36]: 86.6 mg; Activity [37]: 48.6 mg; Activity [38]: 107.7 mg; Activity [39]: 52.4 mg
2 | COC1=C(OC)C(=O)C(CC=C(C)C)=C(C)C1=O [Coenzyme Q1] | 3.3% | 5% | 5% | 8.3% | 8.3% | 3.3% | 5% | 0% | 0% | 5% | 3.3% | 5% | 0% | 0% | 3.3% | 5% | 0% | 0% | 3.3% | 3.3% | mortality [21]: 5%; mortality [22]: 0%; mortality [23]: 0%; mortality [24]: 3.3%; mortality [25]: 100%; mortality [26]: 100%; mortality [27]: 70%; mortality [28]: 10%; mortality [29]: 3.3%; Activity [40]: 95.8 mg; Activity [41]: 16.9 mg; mortality [31]: 3.3%; mortality [32]: 5%; mortality [33]: 5%; mortality [34]: 8.3%; Activity [42]: 98.5 mg; Activity [43]: 77.3 mg; Activity [44]: 98.1 mg; Activity [45]: 101.6 mg
